Experimental data published in ChEMBL document CHEMBL1134922, “Substituted 4-(2,2-diphenylethyl)pyridine-N-oxides as phosphodiesterase-4 inhibitors: SAR study directed toward the improvement of pharmacokinetic parameters” (Bioorg Med Chem Lett, 2002).
Where “and” joins values, the source holds several entries; their conditions need not be identical. Equal values may be shown once. Values belong to the compound of their own block, whether it stands above or below them. Calls of active or inactive are those of the source. The rule behind the calls is not given here.

Legend:
[1] = Half-life in Squirrel monkey; format: ADME; conditions: in vivo
[2] = Half-life in Dog; format: ADME, organism-based, Canis lupus familiaris; conditions: in vivo
[3] = Half-life in rat; format: ADME, organism-based; conditions: in vivo
[4] = tested on: Mustela putorius furo; assay: Emetic effect in ferrets to maximum 30 mg/kg oral dose; format: functional, organism-based; set-up: dose 30 mg/kg
In short: (§1)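 Ferrets dosed orally at 30 mg/kg; emesis monitored, with plasma Cmax recorded.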

[5] = Cmax in ferrets after 30mg/kg oral dose; format: ADME, organism-based, Mustela putorius furo; set-up: dose 30 mg/kg, route oral; conditions: ferret, in vivo; in short: as §1
[6] = tested on: Cavia porcellus; assay: Inhibition of the ovalbumin-induced bronchoconstriction in conscious guinea pigs after 0.5 hr pretreatment with 1 mg/kg administered intraperitoneally; format: functional; conditions: route intraperitoneal
[7] = tested on: Cavia porcellus; assay: Inhibition of the ovalbumin-induced bronchoconstriction in conscious guinea pigs after 4 hr pretreatment with 1 mg/kg administered intraperitoneally; format: functional; conditions: route intraperitoneal
[8] = organism: Homo sapiens; assay: Inhibition of LPS-induced TNF-alpha formation in human whole blood.; format: functional, organism-based
[9] = molecular target: 3',5'-cyclic-AMP phosphodiesterase 4A (Homo sapiens, UniProt P27815); assay: Inhibition of human Phosphodiesterase 4A isoform using construct representing the common region of spliced variants expressed as GST-fusion proteins in Sf9 cells.
Chain of 3',5'-cyclic-AMP phosphodiesterase 4A (P27815 whole entry, looked up, stated change not applied, the tested form may be a part, canonical isoform): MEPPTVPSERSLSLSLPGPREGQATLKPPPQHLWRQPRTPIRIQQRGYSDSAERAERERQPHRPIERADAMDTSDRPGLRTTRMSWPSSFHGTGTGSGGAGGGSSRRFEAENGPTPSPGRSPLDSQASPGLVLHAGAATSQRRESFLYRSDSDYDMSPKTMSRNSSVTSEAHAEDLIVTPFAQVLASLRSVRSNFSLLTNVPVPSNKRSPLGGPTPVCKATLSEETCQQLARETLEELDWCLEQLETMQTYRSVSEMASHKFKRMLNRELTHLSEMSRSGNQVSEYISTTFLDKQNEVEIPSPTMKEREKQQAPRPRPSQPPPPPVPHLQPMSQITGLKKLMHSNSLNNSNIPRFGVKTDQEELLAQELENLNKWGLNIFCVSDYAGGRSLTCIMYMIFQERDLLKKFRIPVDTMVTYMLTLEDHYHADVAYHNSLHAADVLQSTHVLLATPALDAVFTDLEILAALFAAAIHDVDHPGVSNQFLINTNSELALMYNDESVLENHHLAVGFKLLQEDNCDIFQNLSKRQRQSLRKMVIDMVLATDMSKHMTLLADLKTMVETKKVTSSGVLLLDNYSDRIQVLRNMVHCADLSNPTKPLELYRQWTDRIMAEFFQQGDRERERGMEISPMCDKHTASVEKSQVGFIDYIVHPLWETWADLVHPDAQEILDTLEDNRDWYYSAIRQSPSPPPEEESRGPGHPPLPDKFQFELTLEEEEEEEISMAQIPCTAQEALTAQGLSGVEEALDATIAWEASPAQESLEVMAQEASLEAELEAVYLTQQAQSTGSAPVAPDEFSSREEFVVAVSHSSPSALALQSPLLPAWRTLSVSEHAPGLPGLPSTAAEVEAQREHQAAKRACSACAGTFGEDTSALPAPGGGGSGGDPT

[10] = tested on: Ovis aries; assay: Inhibition of ascaris-induced bronchoconstriction in sheep after early treatment with 2 mg/kg intravenous dose; format: functional
In short: (§2)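 Sheep, ascaris-induced bronchoconstriction; 2 mg/kg given iv 2 h before challenge; percent inhibition of early and late responses.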

[11] = tested on: Ovis aries; assay: Inhibition of ascaris-induced bronchoconstriction in sheep after late treatment with 2 mg/kg intravenous dose; format: functional; in short: as §2
[12] = (§3) Inhibition of ascaris-induced bronchoconstriction in Anaesthetized squirrel monkey after treatment with 3 mg/kg peroral dose; format: functional; conditions: route oral
[13] = Bioavailability upon oral administration of compound; format: ADME, organism-based; conditions: rat, in vivo
In short: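 Rat, oral dosing at 3 mg/kg in 60% PEG200; bioavailability determined, with plasma level also sampled at 6 h.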

[14] = (§4) Inhibition of ascaris-induced bronchoconstriction in Anaesthetized squirrel monkey after treatment with 0.5 mg/kg peroral dose; format: functional; conditions: route oral
[15] = (§5) Inhibition of ascaris-induced bronchoconstriction in Anaesthetized squirrel monkey after treatment with 1 mg/kg peroral dose; format: functional; conditions: route oral
[16] = as §4; format: functional; conditions: route oral; remark: listed apart in the source
[17] = as §5; format: functional; conditions: route oral; remark: listed apart in the source
[18] = as §3; format: functional; conditions: route oral; remark: listed apart in the source
[19] = tested on: Ovis aries; assay: Inhibition of ascaris-induced bronchoconstriction in sheep after late treatment with 2 mg/kg intravenous dose
[20] = tested on: Ovis aries; assay: Inhibition of ascaris-induced bronchoconstriction in sheep after early treatment with 2 mg/kg intravenous dose

Structure (SMILES): Cc1c[n+]([O-])ccc1CC(c1ccc(C(O)(C(F)(F)F)C(F)(F)F)cc1)c1ccc(OC(F)F)c(OC(F)F)c1 (stereo in doubt) [listing 1 of 2 here]
Emesis [4]: inactive

Structure (SMILES): CC(c1cc[n+]([O-])cc1)C(c1ccc(C(O)(C(F)(F)F)C(F)(F)F)cc1)c1ccc(OC(F)F)c(OC(F)F)c1 (single isomer, unassigned; diastereomer 2)
IC50 [8]: 7800 nM
IC50 [9]: 39 nM

Structure (SMILES): Cc1c[n+]([O-])ccc1CC(c1ccc(C(O)(C(F)(F)F)C(F)(F)F)cc1)c1ccc(OC(F)F)c(OC(F)F)c1 (racemic)
IC50 [8]: 400 nM
IC50 [9]: 2.1 nM

Structure (SMILES): [O-][n+]1ccc(CC(c2ccc(C(O)(C(F)(F)F)C(F)(F)F)cc2)c2ccc(OC(F)F)c(OC(F)F)c2)c(CO)c1 (stereo unspecified)
IC50 ([8]; Homo sapiens, Blood): 7900 nM
IC50 [9]: 38 nM

Structure (SMILES): CC(O)c1c[n+]([O-])ccc1CC(c1ccc(C(O)(C(F)(F)F)C(F)(F)F)cc1)c1ccc(OC(F)F)c(OC(F)F)c1 (stereo unspecified)
IC50 ([8]; Homo sapiens, Blood): 13000 nM
IC50 [9]: 42 nM

Structure (SMILES): COc1ccc([C@]2(C#N)CC[C@@H](C(=O)O)CC2)cc1OC1CCCC1 [CILOMILAST]
IC50 ([8]; Homo sapiens, Blood): 18000 nM

Structure (SMILES): Cc1c[n+]([O-])cc(C)c1CC(c1ccc(C(O)(C(F)(F)F)C(F)(F)F)cc1)c1ccc(OC(F)F)c(OC(F)F)c1 (stereo unspecified)
IC50 ([8]; Homo sapiens, Blood): 5800 nM
IC50 [9]: 57 nM

Structure (SMILES): Cc1c[n+]([O-])ccc1CC(c1ccc(C(O)(C(F)(F)F)C(F)(F)F)cc1)c1ccc(OC(F)F)c(OC(F)F)c1 (stereo in doubt) [listing 2 of 2 here]
half-life [1]: 36 h
half-life [2]: 19 h
bioavailability [13]: 60%
half-life [3]: 10 h
Cmax [5]: 10 µM
Efficacy [6]: 82%
IC50 [8]: 300 nM
IC50 [9]: 1.3 nM and 4.2 nM
Efficacy [12]: 59%
Efficacy [14]: 26%
Efficacy [15]: 33%
Efficacy [16]: 38%
Efficacy [17]: 63%
Efficacy [18]: 100%
Efficacy [19]: 90%
Efficacy [20]: 62%

Structure (SMILES): Cc1c[n+]([O-])ccc1CC(c1ccc(C(O)(C(F)(F)F)C(F)(F)F)cc1)c1ccc(OC(F)F)c(OC(F)F)c1 (single isomer, unassigned; enantiomer 2)
IC50 [8]: 3700 nM
IC50 [9]: 23 nM

Structure (SMILES): CC(c1cc[n+]([O-])cc1)C(c1ccc(C(O)(C(F)(F)F)C(F)(F)F)cc1)c1ccc(OC(F)F)c(OC(F)F)c1 (single isomer, unassigned; diastereomer 1)
IC50 [8]: 23000 nM
IC50 [9]: 39 nM

Continued by falling IC50 [9], values first:

IC50 ([8]; Homo sapiens, Blood): 7800 nM
IC50 [9]: 32 nM
Structure (SMILES): Cc1cc(C(O)(C(F)(F)F)C(F)(F)F)ccc1C(Cc1cc[n+]([O-])cc1)c1ccc(OC(F)F)c(OC(F)F)c1 (stereo unspecified)

IC50 ([8]; Homo sapiens, Blood): 3900 nM
IC50 [9]: 27 nM
Structure (SMILES): CCc1c[n+]([O-])ccc1CC(c1ccc(C(O)(C(F)(F)F)C(F)(F)F)cc1)c1ccc(OC(F)F)c(OC(F)F)c1 (stereo unspecified)

IC50 ([8]; Homo sapiens, Blood): 300 nM
IC50 [9]: 18 nM
Structure (SMILES): Cc1cc(CC(c2ccc(C(O)(C(F)(F)F)C(F)(F)F)cc2)c2ccc(OC(F)F)c(OC(F)F)c2)cc[n+]1[O-] (stereo unspecified)

IC50 ([8]; Homo sapiens, Blood): 1000 nM
IC50 [9]: 4.4 nM
Structure (SMILES): Cc1cc(C(Cc2cc[n+]([O-])cc2)c2ccc(OC(F)F)c(OC(F)F)c2)ccc1C(O)(C(F)(F)F)C(F)(F)F (stereo unspecified)

half-life [1]: > 48 h
half-life [2]: > 48 h
half-life [3]: > 48 h
Cmax [5]: 14 µM
IC50 ([8]; Homo sapiens, Blood): 700 nM
IC50 [9]: 4.2 nM
Structure (SMILES): [O-][n+]1ccc(CC(c2ccc(C(O)(C(F)(F)F)C(F)(F)F)cc2)c2ccc(OC(F)F)c(OC(F)F)c2)cc1 (stereo unspecified)
Emesis [4]: inactive
Efficacy [6]: 0%
Efficacy [7]: 58%
Efficacy [10]: 85%
Efficacy [11]: 95%
Efficacy [12]: 96%

IC50 ([8]; Homo sapiens, Blood): 15000 nM
IC50 [9]: 4.2 nM
Structure (SMILES): COc1ccc([C@H](Cc2ccncc2)c2ccccc2)cc1OC1CCCC1 [CDP840]

IC50 ([8]; Homo sapiens, Blood): 2900 nM
IC50 [9]: 2.7 nM
Structure (SMILES): CC(=O)c1c[n+]([O-])ccc1CC(c1ccc(C(O)(C(F)(F)F)C(F)(F)F)cc1)c1ccc(OC(F)F)c(OC(F)F)c1 (stereo unspecified)
